Experimental data collected from several papers.
JAK1 JH1: Tyrosine-protein kinase JAK1, JH1 (JAK1, Homo sapiens, UniProt P23458)
JAK1: Tyrosine-protein kinase JAK1 (JAK1, Homo sapiens, UniProt P23458)
JAK1 JH2: Tyrosine-protein kinase JAK1, JH2 (JAK1, Homo sapiens, UniProt P23458)

Cc1ccc(C(=O)NCc2ccsc2)cc1C#Cc1cn(C(C)C)c2ncnc(N)c12
activity vs control (JAK1 JH1; enzyme activity; inhibitor; 1 µM): 94%

Cc1cc(NC(=O)c2cccc3cc(-c4cccc5[nH]nc(N)c45)ccc23)ccc1F
activity vs control (JAK1 JH1; enzyme activity; inhibitor; 0.1 µM): 105%

O=C(Nc1cnn(-c2csc(C(=O)NC3COC3)c2)c1)Nc1c(F)cccc1Cl
remaining activity (JAK1; enzyme activity; inhibitor; 5 µM): 107%

COc1cc(Cl)c(C(=O)N[C@@H](CN[C@H]2CC[C@@H](N)CC2)Cc2ccc(C#N)cc2)cc1-c1ccc(CN[C@H](C)c2ccc(C)cc2)o1
remaining activity (JAK1 JH1; enzyme activity; inhibitor; 1 µM): 101%

Nc1ncnc2occ(-c3ccc(NC(=O)Nc4cc(C(F)(F)F)ccc4F)cc3)c12
remaining signal (JAK1 JH2; cell-free assay; inhibitor; 20 µM): 67%

CN1CC(Oc2cnc(C#N)cc2-c2ccn3nc(NC(=O)C4CC4)cc3c2)C1
inhibition (JAK1; enzyme activity; inhibitor; 1 µM): -10%

Cc1ccc(NC(=O)c2ccc(C)c(C(F)(F)F)c2)cc1C#Cc1nn(C2CCC(O)CC2)c2ncnc(N)c12 (stereo not drawn)
remaining signal (JAK1 JH1; cell-free assay; 10 µM): 3%

O=C1NC(=O)c2cc(Nc3ccc(F)cc3)c(Nc3ccc(F)cc3)cc21
remaining signal (JAK1; cell-free assay; 0.5 µM): 91.5%

Cc1ccc(C(=O)Nc2ccc(CN3CCN(C)CC3)c(C(F)(F)F)c2)cc1C#Cc1cnc2cccnn12
remaining activity (JAK1; enzyme activity; inhibitor; 23.5 nM): 86%

CS(=O)(=O)NCC[C@H](NC(=O)c1cncc2c1cnn2-c1ccc(F)cc1)c1ccnc(S(C)(=O)=O)c1
remaining binding (JAK1 JH1; cell-free assay; competition with immobilised ligand; 1 µM): 96%

C[C@@H]1CCN(c2nccc(-c3cnn4ncccc34)n2)C1
remaining signal (JAK1 JH1; cell-free assay; 1 µM): 82%

CC(=O)N1CCC(c2ccc(C(=O)NC(=N)N)cc2C(F)(F)F)CC1
remaining binding (JAK1 JH2; cell-free assay; competition with immobilised ligand; 1 µM): 100%

c1nc2c(Nc3ccc4c(c3)OCCO4)nc(Nc3ccc4c(c3)OCCO4)nc2[nH]1
activity vs control (JAK1 JH1; enzyme activity; inhibitor; 10 µM): 52%

CS(=O)(=O)N1CCCC(NC(=O)[C@H](CCC2CCCCC2)NC(=O)c2ccc(CNc3ncnc4c3nnn4-c3ccccc3)cc2)C1 (stereo partly drawn)
remaining binding (JAK1 JH2; cell-free assay; competition with immobilised ligand; 0.1 µM): 89%

CC1CCCN1c1nccc(-c2cnn3ncccc23)n1 (stereo not drawn)
remaining binding (JAK1; binding; 1 µM): 100%

CN1CCN(c2cnc3c(C4CCN(C(=O)c5ccc(OC(F)(F)F)cc5N)CC4)ncnc3c2)CC1
remaining binding (JAK1 JH1; cell-free assay; competition with immobilised ligand; 1 µM): 100%

Cc1cnn2ncc(-c3ccnc(N(C)C)n3)c2c1
remaining binding (JAK1; binding; 1 µM): 51%

C[C@H](c1cccc(C#N)c1)n1cc(Cl)cc(C(N)=O)c1=N
remaining binding (JAK1 JH1; cell-free assay; competition with immobilised ligand; 1 µM): 57%

CN(C)C1CCN(CC#Cc2nn(C3CCCC3)c3nc(NCc4ccccc4)ncc23)C1 (stereo not drawn)
inhibition (JAK1; enzyme activity; inhibitor; FRET; 1 µM): 0%

CCOC(=O)c1cc2cc(-c3cc(C(=O)NCc4ccc(C(=O)O)cc4)nn3C)ccc2[nH]1
remaining binding (JAK1 JH1; cell-free assay; competition with immobilised ligand; 0.1 µM): 100%

Oc1ccc(-c2nc(-c3ccncc3)c(-c3ccc(F)cc3)[nH]2)cc1
remaining signal (JAK1; cell-free assay; 0.5 µM): 102%
